Experimental data published in ChEMBL document CHEMBL4382221, “First-in-class DAPK1/CSF1R dual inhibitors: Discovery of 3,5-dimethoxy-N-(4-(4-methoxyphenoxy)-2-((6-morpholinopyridin-3-yl)amino)pyrimidin-5-yl)benzamide as a potential anti-tauopathies agent” (Eur J Med Chem, 2019).
One block for each compound: values may come before it. Activity calls are given as the source filed them. No cut-off for these calls is given here.

Legend:
[1] = biological target: T1, Death-associated protein kinase 1 (Homo sapiens, UniProt P53355); assay: Inhibition of human DAPK1 (1 to 363 residues) at 10 uM using KKLNRTLSFAEPG as substrate after 120 mins in presence of 10 uM [gamma-33P]-ATP by filtration method relative to control
How it was run: (§1)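 Radiometric HotSpot assay measuring substrate phosphorylation directly, with 10 μM ATP. Single-dose screen at 10 μM in duplicate, reported as mean % inhibition from two independent experiments.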
Target sequence in this assay (P53355 whole entry, looked up, the tested form may be a part): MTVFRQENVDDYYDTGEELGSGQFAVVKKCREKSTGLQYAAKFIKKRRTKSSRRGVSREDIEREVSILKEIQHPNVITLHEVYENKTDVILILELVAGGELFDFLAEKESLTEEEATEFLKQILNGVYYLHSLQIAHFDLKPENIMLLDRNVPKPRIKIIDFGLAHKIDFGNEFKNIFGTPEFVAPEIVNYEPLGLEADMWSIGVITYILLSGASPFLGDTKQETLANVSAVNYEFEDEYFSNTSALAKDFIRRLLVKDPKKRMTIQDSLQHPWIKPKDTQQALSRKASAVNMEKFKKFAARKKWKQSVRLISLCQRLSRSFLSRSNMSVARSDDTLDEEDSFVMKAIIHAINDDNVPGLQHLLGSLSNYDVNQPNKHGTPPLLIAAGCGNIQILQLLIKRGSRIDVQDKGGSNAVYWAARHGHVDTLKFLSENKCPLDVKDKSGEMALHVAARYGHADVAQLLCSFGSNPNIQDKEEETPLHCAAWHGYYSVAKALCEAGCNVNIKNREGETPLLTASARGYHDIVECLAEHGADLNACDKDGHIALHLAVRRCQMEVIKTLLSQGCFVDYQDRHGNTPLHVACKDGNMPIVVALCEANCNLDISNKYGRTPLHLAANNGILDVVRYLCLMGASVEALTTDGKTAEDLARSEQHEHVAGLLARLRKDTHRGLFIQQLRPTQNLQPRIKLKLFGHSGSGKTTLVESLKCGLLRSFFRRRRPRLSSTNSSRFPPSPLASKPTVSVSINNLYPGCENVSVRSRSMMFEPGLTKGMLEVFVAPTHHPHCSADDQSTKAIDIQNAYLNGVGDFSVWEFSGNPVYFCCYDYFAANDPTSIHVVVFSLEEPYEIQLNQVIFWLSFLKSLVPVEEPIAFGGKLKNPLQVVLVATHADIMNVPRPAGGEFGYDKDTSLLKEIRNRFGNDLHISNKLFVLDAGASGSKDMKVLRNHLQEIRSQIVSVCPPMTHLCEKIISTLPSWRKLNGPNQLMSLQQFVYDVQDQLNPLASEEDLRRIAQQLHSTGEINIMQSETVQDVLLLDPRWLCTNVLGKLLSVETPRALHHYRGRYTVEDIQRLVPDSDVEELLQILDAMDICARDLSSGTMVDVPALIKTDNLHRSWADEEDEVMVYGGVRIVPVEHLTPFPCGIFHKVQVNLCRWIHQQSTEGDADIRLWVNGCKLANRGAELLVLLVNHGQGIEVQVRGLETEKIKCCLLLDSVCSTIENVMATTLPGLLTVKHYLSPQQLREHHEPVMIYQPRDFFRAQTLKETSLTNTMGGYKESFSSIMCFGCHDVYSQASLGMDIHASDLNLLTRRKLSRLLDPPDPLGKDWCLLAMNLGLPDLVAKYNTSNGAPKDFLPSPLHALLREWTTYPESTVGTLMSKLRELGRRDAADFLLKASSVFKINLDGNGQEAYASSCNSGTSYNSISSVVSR

[2] = biological target: T2, Macrophage colony-stimulating factor 1 receptor (Homo sapiens, UniProt P07333); assay: Inhibition of human CSF1R at 10 uM using poly[Glu:Tyr] (4:1) as substrate after 120 mins in presence of 10 uM [gamma-33P]-ATP by filtration method relative to control; how it was run: as §1
[3] = biological target: Leucine-rich repeat serine/threonine-protein kinase 2 (Homo sapiens) (UniProt Q5S007); assay: Inhibition of human LRRK2 at 10 uM using RLGRDKYKTLRQIRQ as substrate after 120 mins [gamma-33P]-ATP by filtration method
How it was run: (§2)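 Radiometric kinase selectivity panel of 47 kinases, with compound at 10 μM. Data are means ± SD of two independent experiments.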

[4] = biological target: Serine/threonine-protein kinase pim-1 (Homo sapiens) (UniProt P11309); assay: Inhibition of human PIM1 at 10 uM using KKRNRTLTK as substrate after 120 mins [gamma-33P]-ATP by filtration method; how it was run: as §2
[5] = biological target: T3, Serine/threonine-protein kinase 17A (Homo sapiens) (UniProt Q9UEE5); assay: Inhibition of human DRAK1 at 10 uM using KKLNRTLSFAEPG as substrate after 120 mins [gamma-33P]-ATP by filtration method; how it was run: as §2
T3 sequence (whole entry): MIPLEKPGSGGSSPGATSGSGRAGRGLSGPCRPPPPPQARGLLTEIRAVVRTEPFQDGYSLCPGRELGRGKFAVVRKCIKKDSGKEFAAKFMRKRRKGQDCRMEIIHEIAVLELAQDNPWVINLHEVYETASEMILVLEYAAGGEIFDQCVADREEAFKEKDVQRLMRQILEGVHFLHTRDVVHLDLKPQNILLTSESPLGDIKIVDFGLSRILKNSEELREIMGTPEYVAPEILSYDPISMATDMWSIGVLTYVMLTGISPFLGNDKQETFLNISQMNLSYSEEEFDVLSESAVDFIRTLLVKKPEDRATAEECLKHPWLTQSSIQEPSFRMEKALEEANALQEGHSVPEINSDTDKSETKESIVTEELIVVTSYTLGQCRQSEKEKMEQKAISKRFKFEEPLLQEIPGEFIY

[6] = biological target: Death-associated protein kinase 3 (Homo sapiens) (UniProt O43293); assay: Inhibition of human DAPK3 at 10 uM using KKLNRTLSFAEPG as substrate after 120 mins [gamma-33P]-ATP by filtration method; how it was run: as §2
[7] = biological target: T1, Death-associated protein kinase 1; assay: Inhibition of DAPK1 in HEK293 tau-BiFC cells assessed as reduction in forskolin-induced tau aggregation at 10 uM after 48 hrs by Hoechst staining based HCS analysis; format: cell-based
How it was run: (§3)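 HEK293 cells expressing tau-BiFC were exposed to compounds at 50, 10 and 1 μM with forskolin (30 μM) as the tau aggregation activator for 48 h. BiFC fluorescence intensity was quantified as the read-out. Data are mean ± SD.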
Target sequence in this assay (P53355 whole entry, looked up, the tested form may be a part): as the sequence (P53355 whole entry, looked up, the tested form may be a part) above

[8] = biological target: T1, Death-associated protein kinase 1; assay: Inhibition of human DAPK1 (1 to 363 residues) using KKLNRTLSFAEPG as substrate after 120 mins in presence of 1 uM [gamma-33P]-ATP by filtration method
How it was run: (§4)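 Dose-response curves were run at 1, 10 and 100 μM ATP, giving an IC50 at each ATP level; Ki was calculated.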
Target sequence in this assay (P53355 whole entry, the tested form may be a part): as the sequence (P53355 whole entry, looked up, the tested form may be a part) above

[9] = biological target: T2, Macrophage colony-stimulating factor 1 receptor; assay: Inhibition of human CSF1R using poly[Glu:Tyr] (4:1) as substrate after 120 mins in presence of [gamma-33P]-ATP by filtration method
[10] = biological target: T1, Death-associated protein kinase 1; assay: Inhibition of DAPK1 in HEK293 tau-BiFC cells assessed as reduction in forskolin-induced tau aggregation at 16 uM after 48 hrs by Hoechst staining based HCS analysis relative to control; format: cell-based
How it was run: (§5)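 HEK293 tau-BiFC cells were given forskolin (30 μM) and compound in a 5-dose series (1, 2, 4, 8, 16 μM) for 48 h. BiFC fluorescence was quantified and a cellular IC50 was derived from the series.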
Target sequence in this assay (P53355 whole entry, looked up, the tested form may be a part): as the sequence (P53355 whole entry, looked up, the tested form may be a part) above

[11] = biological target: Proto-oncogene tyrosine-protein kinase Src (Homo sapiens) (UniProt P12931); assay: Inhibition of human c-SRC at 10 uM using poly[Glu:Tyr] (4:1) as substrate after 120 mins [gamma-33P]-ATP by filtration method; how it was run: as §2
[12] = Effective permeability of the compound at 12.5 uM after 4 hrs by PAMPA; format: ADME; settings: read-out: Peff
How it was run: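 BBB-PAMPA lipid membrane permeability was measured as effective permeability Pe (10^-6 cm/sec), with compound tested at 12.5 μM. Results are means ± SD of three independent experiments.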

[13] = biological target: Tyrosine-protein kinase Lyn (Homo sapiens) (UniProt P07948); assay: Inhibition of human LYN at 10 uM using poly[Glu:Tyr] (4:1) as substrate after 120 mins [gamma-33P]-ATP by filtration method; how it was run: as §2
[14] = biological target: Calcium/calmodulin-dependent protein kinase type II subunit alpha (Homo sapiens) (UniProt Q9UQM7); assay: Inhibition of human CAMK2a at 10 uM using KKALRRQETVDAL as substrate after 120 mins [gamma-33P]-ATP by filtration method; how it was run: as §2
[15] = biological target: T2, Macrophage colony-stimulating factor 1 receptor; assay: Inhibition of human CSF1R using poly[Glu:Tyr] (4:1) as substrate after 120 mins in presence of 1 uM [gamma-33P]-ATP by filtration method
How it was run: (§6)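 CSF1R radiometric kinase assay with dose-response curves at 1, 10 and 100 μM ATP. IC50 was calculated at each ATP concentration, and Ki was derived.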

BV-2 = assay: Anti-neuroinflammatory activity in mouse BV2 cells assessed as inhibition of LPS-stimulated NO production at 10 uM preincubated for 1 hr followed by LPS stimulation for 23 hrs by Griess reagent based assay relative to control; format: functional
How it was run: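 Mouse BV-2 microglia were stimulated with LPS, with or without compound at 10 μM, and NO production was measured. Values are means ± SD of five independent experiments.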

[16] = biological target: T2, Macrophage colony-stimulating factor 1 receptor; assay: Inhibition of human CSF1R using poly[Glu:Tyr] (4:1) as substrate after 120 mins in presence of 100 uM [gamma-33P]-ATP by filtration method; how it was run: as §6
[17] = biological target: Tyrosine-protein kinase Lck (Homo sapiens) (UniProt P06239); assay: Inhibition of human LCK at 10 uM using poly[Glu:Tyr] (4:1) as substrate after 120 mins [gamma-33P]-ATP by filtration method; how it was run: as §2
[18] = biological target: T1, Death-associated protein kinase 1; assay: Inhibition of human DAPK1 (1 to 363 residues) using KKLNRTLSFAEPG as substrate after 120 mins in presence of 10 uM [gamma-33P]-ATP by filtration method
How it was run: (§7)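 Radiometric HotSpot assay with direct measurement of phosphorylated substrate at 10 μM ATP. IC50 was taken from a duplicate 10-dose series, 3-fold dilutions starting at 20 μM, reported as mean.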
Target sequence in this assay (P53355 whole entry, the tested form may be a part): as the sequence (P53355 whole entry, looked up, the tested form may be a part) above

[19] = biological target: Death-associated protein kinase 2 (Homo sapiens) (UniProt Q9UIK4); assay: Inhibition of human DAPK2 at 10 uM using KKLNRTLSFAEPG as substrate after 120 mins [gamma-33P]-ATP by filtration method; how it was run: as §2
[20] = biological target: Platelet-derived growth factor receptor beta (Homo sapiens) (UniProt P09619); assay: Inhibition of human PDGFRbeta at 10 uM using poly[Glu:Tyr] (4:1) as substrate after 120 mins [gamma-33P]-ATP by filtration method; how it was run: as §2
[21] = biological target: T2, Macrophage colony-stimulating factor 1 receptor; assay: Inhibition of human CSF1R using poly[Glu:Tyr] (4:1) as substrate after 120 mins in presence of 10 uM [gamma-33P]-ATP by filtration method; how it was run: as §7
[22] = biological target: T1, Death-associated protein kinase 1; assay: Inhibition of DAPK1 in HEK293 tau-BiFC cells assessed as reduction in forskolin-induced tau aggregation after 48 hrs by Hoechst staining based HCS analysis; format: cell-based; how it was run: as §5
Target sequence in this assay (P53355 whole entry, the tested form may be a part): as the sequence (P53355 whole entry, looked up, the tested form may be a part) above

[23] = biological target: T1, Death-associated protein kinase 1; assay: Inhibition of human DAPK1 (1 to 363 residues) using KKLNRTLSFAEPG as substrate after 120 mins [gamma-33P]-ATP by filtration method; how it was run: as §7
Target sequence in this assay (P53355 whole entry, the tested form may be a part): as the sequence (P53355 whole entry, looked up, the tested form may be a part) above

[24] = biological target: T1, Death-associated protein kinase 1; assay: Inhibition of human DAPK1 (1 to 363 residues) using KKLNRTLSFAEPG as substrate after 120 mins in presence of 100 uM [gamma-33P]-ATP by filtration method; how it was run: as §4
Target sequence in this assay (P53355 whole entry, the tested form may be a part): as the sequence (P53355 whole entry, looked up, the tested form may be a part) above

[25] = biological target: Platelet-derived growth factor receptor alpha (Homo sapiens) (UniProt P16234); assay: Inhibition of human PDGFRalpha at 10 uM using poly[Glu:Tyr] (4:1) as substrate after 120 mins [gamma-33P]-ATP by filtration method; how it was run: as §2
[26] = biological target: T1, Death-associated protein kinase 1; assay: Inhibition of DAPK1 in HEK293 tau-BiFC cells assessed as reduction in forskolin-induced tau aggregation at 50 uM after 48 hrs by Hoechst staining based HCS analysis; format: cell-based; how it was run: as §3
Target sequence in this assay (P53355 whole entry, looked up, the tested form may be a part): as the sequence (P53355 whole entry, looked up, the tested form may be a part) above

[27] = biological target: Voltage-gated inwardly rectifying potassium channel KCNH2 (Homo sapiens, UniProt Q12809); assay: Inhibition of red tracer binding to human ERG expressed in membranes preincubated for 10 to 15 mins followed by tracer addition measured after 3 hrs by fluorescence polarization assay
[28] = Cytotoxicity against LPS-stimulated mouse BV2 cells assessed as cell viability at 10 uM after 24 hrs by MTT assay relative to control; format: cell-based, BV-2; settings: read-out: Activity
How it was run: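 BV-2 cell viability was measured in the presence of compound together with LPS and expressed relative to control. Values are means ± SD of five independent experiments.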

[29] = biological target: T1, Death-associated protein kinase 1; assay: Inhibition of human DAPK1 (1 to 363 residues) at 20 uM using KKLNRTLSFAEPG as substrate after 120 mins in presence of 10 uM [gamma-33P]-ATP by filtration method relative to control
How it was run: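 Radiometric HotSpot kinase assay with 10 μM ATP. Compound tested at a single 20 μM concentration, reported as mean % inhibition from two independent experiments.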
Target sequence in this assay (P53355 whole entry, looked up, the tested form may be a part): as the sequence (P53355 whole entry, looked up, the tested form may be a part) above

[30] = biological target: T1, Death-associated protein kinase 1; assay: Inhibition of DAPK1 in HEK293 tau-BiFC cells assessed as reduction in forskolin-induced tau aggregation at 1 to 50 uM after 48 hrs by Hoechst staining based HCS analysis; format: cell-based; how it was run: as §3
Target sequence in this assay (P53355 whole entry, looked up, the tested form may be a part): as the sequence (P53355 whole entry, looked up, the tested form may be a part) above

T2 sequence (P07333 whole entry): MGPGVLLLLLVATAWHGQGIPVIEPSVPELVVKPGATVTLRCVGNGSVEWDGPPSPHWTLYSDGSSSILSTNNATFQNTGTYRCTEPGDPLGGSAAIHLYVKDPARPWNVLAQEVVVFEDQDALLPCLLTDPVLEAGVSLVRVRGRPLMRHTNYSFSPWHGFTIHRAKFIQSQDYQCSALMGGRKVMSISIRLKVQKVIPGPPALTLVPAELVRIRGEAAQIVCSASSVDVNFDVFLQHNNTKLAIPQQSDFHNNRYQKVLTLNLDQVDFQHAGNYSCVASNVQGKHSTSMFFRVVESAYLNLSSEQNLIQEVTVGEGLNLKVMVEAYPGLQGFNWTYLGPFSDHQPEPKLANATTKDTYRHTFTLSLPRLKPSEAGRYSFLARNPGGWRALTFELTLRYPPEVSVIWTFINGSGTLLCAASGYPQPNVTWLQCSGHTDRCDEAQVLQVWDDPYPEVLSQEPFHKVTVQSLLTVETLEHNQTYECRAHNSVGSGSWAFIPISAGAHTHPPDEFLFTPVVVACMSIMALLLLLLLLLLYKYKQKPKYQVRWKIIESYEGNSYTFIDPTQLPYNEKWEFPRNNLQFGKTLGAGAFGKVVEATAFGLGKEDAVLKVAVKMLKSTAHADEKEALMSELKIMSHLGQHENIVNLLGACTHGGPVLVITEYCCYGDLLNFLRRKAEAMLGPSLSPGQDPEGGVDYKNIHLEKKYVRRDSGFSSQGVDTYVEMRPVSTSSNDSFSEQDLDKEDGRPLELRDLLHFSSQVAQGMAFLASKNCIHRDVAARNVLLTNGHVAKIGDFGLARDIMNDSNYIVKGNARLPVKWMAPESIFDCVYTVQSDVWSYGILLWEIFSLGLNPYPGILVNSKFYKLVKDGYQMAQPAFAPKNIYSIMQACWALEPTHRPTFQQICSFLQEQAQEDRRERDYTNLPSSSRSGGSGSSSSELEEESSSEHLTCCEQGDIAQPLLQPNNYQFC
Tyrosine-protein kinase Lyn (Homo sapiens), sequence (P07948 2-512 limits assumed): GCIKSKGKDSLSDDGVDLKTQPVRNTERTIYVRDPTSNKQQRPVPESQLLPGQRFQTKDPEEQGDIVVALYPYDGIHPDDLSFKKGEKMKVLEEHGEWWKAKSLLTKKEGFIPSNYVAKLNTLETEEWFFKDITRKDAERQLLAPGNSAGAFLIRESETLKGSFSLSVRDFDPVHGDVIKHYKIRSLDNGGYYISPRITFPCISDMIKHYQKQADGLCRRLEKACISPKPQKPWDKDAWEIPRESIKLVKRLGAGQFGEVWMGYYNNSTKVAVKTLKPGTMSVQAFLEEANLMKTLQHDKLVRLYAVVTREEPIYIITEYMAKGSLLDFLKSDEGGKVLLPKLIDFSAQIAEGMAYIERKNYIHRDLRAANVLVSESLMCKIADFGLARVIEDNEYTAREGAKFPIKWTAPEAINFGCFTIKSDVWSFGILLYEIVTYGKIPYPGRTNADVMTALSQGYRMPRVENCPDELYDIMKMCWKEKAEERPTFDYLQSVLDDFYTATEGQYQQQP
Serine/threonine-protein kinase pim-1 (Homo sapiens), sequence (P11309 whole entry, looked up): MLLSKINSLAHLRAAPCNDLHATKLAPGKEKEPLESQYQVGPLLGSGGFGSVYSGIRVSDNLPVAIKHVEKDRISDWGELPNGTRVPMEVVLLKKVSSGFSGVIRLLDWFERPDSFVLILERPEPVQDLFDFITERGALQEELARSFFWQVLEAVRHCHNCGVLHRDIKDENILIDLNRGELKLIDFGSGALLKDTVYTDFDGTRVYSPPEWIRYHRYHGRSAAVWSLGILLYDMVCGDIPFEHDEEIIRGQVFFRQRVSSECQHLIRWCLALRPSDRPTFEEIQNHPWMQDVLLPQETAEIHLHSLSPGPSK

SMILES: COc1ccc(Oc2nc(Nc3ccc(N4CCOCC4)nc3)ncc2NC(=O)c2cc(OC)cc(OC)c2)cc1
inhibition [1]: 66.2%
inhibition [3]: inactive
inhibition [4]: inactive
inhibition [5]: inactive
inhibition [6]: inactive
inhibition [7]: Active
IC50 [8]: 2.89 µM
Ki [9]: 0.129 µM
inhibition [10]: 100%
inhibition [11]: Active
Papp at 4 h, 12.5 µM [12]: 570 nm/s
inhibition [13]: Active
inhibition [14]: inactive
IC50 [15]: 0.069 µM
inhibition at 10 µM (BV-2): 55%
IC50 [16]: 0.273 µM
inhibition [17]: Active
IC50 [18]: 1.25 µM
inhibition [19]: inactive
inhibition [20]: inactive
IC50 [21]: 0.15 µM
IC50 [22]: 5 µM
Ki [23]: 0.581 µM
IC50 [24]: 0.92 µM
inhibition [2]: 77.9%
inhibition [25]: inactive
inhibition [26]: Active
IC50 [27]: 17.1 µM
viability at 24 h, 10 µM [28]: > 92%

SMILES: COc1ccc(Oc2nc(Nc3ccc(N4CCOCC4)cc3)ncc2NC(=O)c2cc(OC)cc(OC)c2)cc1
inhibition [7]: inactive
inhibition [29]: 66%
inhibition (BV-2): inactive
IC50 [18]: 2.77 µM
IC50 [21]: 0.12 µM
inhibition [2]: 95.3%
inhibition [26]: Active

SMILES: COc1ccc(Oc2nc(Nc3ccc(F)cc3)ncc2NC(N)=O)cc1
inhibition [1]: 17.1%
inhibition [2]: 21%

Second part, led by results:

inhibition [2]: 35.4%
SMILES: COc1ccc(Oc2nc(Nc3ccc(N4CCOCC4)nc3)ncc2NC(N)=O)cc1
inhibition [1]: 19.7%

inhibition [2]: 59.6%
SMILES: NC(=O)Nc1cnc(Nc2ccc(N3CCOCC3)cc2)nc1Oc1ccc(C(F)(F)F)cc1
inhibition [29]: 44.9%
IC50 [18]: 14.3 µM
inhibition [30]: inactive

IC50 [21]: 1.29 µM
inhibition [2]: 77.6%
SMILES: COc1cccc(Oc2nc(Nc3ccc(N4CCOCC4)cc3)ncc2NC(N)=O)c1
inhibition [1]: 15.8%

IC50 [21]: 4.42 µM
inhibition [2]: 65%
SMILES: COc1ccc(Oc2nc(Nc3ccc(N4CCOCC4)cc3)ncc2NC(N)=O)cc1
inhibition [29]: 10.8%
